What was measured:
Assay type in all cases: functional
Conditions in all cases: route oral
[1] = system: Rattus norvegicus; experiment: Inhibition of Zymosan-induced rat's paw edema(ZPE) after peroral administration of 100 mg/kg dose.
In short: (§1)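 Male Wistar rats (about 150 g) were dosed orally with compound suspended in 5% arabic gum, 1 h before a subplantar hind-paw injection of 0.1 mL saline. The irritant was 1% zymosan for 33 or 1% λ-carrageenin for 34. Paw volume was measured by plethysmograph before dosing and at 4 h (zymosan) or 3 h (carrageenin). Swelling is relative to initial volume, as mean ± SEM. % inhibition is versus the control group's mean swelling.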

[2] = system: Rattus norvegicus; experiment: Antiinflammatory activity on Carrageenan rat's paw edema(CPE) after peroral administration of 100 mg/kg dose with control swelling of 74.7%
[3] = system: Rattus norvegicus; experiment: Antiinflammatory activity on Zymosan-induced rat's paw edema(ZPE) after peroral administration of 100 mg/kg dose with control swelling of 62.0%
In short: (§2)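 Male Wistar rats weighing about 150 g were dosed orally with compound suspended in 5% arabic gum. 1 h later, 1% zymosan in 0.1 mL saline was injected subplantarly into the hind paw. Paw volume was measured by plethysmograph before dosing and 4 h after zymosan, with edema as the volume difference. Inhibition % was derived from mean swelling versus the control group.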

[4] = system: Rattus norvegicus; experiment: Inhibition of carrageenan-induced rat's paw edema (CPE) after peroral administration of 100 mg/kg dose.; in short: as §1
[5] = system: Rattus norvegicus; experiment: Compound was tested for the inhibition of rat reversed passive Arthus pleurisy after peroral administration of 100 mg/kg dose at 3.43+/-0.11*10e6 no of cells with 3.62*10e6 cells of control
In short: (§3)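 Male Wistar rats (about 250 g) under ether received 0.2 mL rabbit anti-egg-albumin antiserum intrapleurally. Thirty min later they got 15 mg EA/100 g body weight in 0.1 mL saline iv. Compounds were given orally beforehand. Rats were killed 4.5 h after induction and the thoracic cavity rinsed with 5 mL saline. Exudate volume and infiltrated cell count were read as mean ± SE. % inhibition is versus control.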

[6] = system: Rattus norvegicus; experiment: Compound was tested for the inhibition of rat reversed passive Arthus pleurisy after peroral administration of 100 mg/kg dose at 0.62 mL of exudate volume with 0.54 mL of control (injected intrapleurally)
In short: (§4)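 Male Wistar rats (about 250 g) were given compound orally before the antiserum. Under ether anesthesia, 0.2 mL rabbit anti-egg albumin antiserum was injected intrapleurally. After 30 min, egg albumin (15 mg/100 g body weight in 0.1 mL saline) was given iv. Rats were killed 4.5 h later and the thoracic cavity was rinsed with 5 mL saline. Exudate volume and infiltrated cell number were measured, with inhibition % versus controls as mean ± SEM.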

[7] = system: Rattus norvegicus; experiment: Antiinflammatory activity on Carrageenan rat's paw edema(CPE) after peroral administration of 100 mg/kg dose with control swelling of 68.1%
[8] = system: Rattus norvegicus; experiment: Compound was tested for the inhibition of rat reversed passive Arthus pleurisy after peroral administration of 100 mg/kg dose at 3.74*10e6 no of cells with 7.4*10e6 cells of control; in short: as §3
[9] = system: Rattus norvegicus; experiment: Compound was tested for the inhibition of rat reversed passive Arthus pleurisy after peroral administration of 100 mg/kg dose at 0.64 mL of exudate volume with 0.82 mL of control (injected intrapleurally); in short: as §4
[10] = system: Rattus norvegicus; experiment: Antiinflammatory activity on Carrageenan rat's paw edema(CPE) after peroral administration of 100 mg/kg dose with control swelling of 64.2%
[11] = system: Rattus norvegicus; experiment: Antiinflammatory activity on Zymosan-induced rat's paw edema(ZPE) after peroral administration of 100 mg/kg dose with control swelling of 71.7%; in short: as §2
[12] = system: Rattus norvegicus; experiment: Compound was tested for the inhibition of rat reversed passive Arthus pleurisy after peroral administration of 100 mg/kg dose at 0.8 mL of exudate volume with 0.84 mL of control (injected intrapleurally); in short: as §4
[13] = system: Rattus norvegicus; experiment: Compound was tested for the inhibition of rat reversed passive Arthus pleurisy after peroral administration of 100 mg/kg dose at 4.47*10e6 no of cells with 5.72*10e6 cells of control; in short: as §3
[14] = system: Rattus norvegicus; experiment: Antiinflammatory activity on Zymosan-induced rat's paw edema(ZPE) after peroral administration of 100 mg/kg dose with control swelling of 62.8%; in short: as §2
[15] = system: Rattus norvegicus; experiment: Compound was tested for the inhibition of rat reversed passive Arthus pleurisy after peroral administration of 100 mg/kg dose at 6.01*10e6 no of cells with 7.4*10e6 cells of control; in short: as §3
[16] = system: Rattus norvegicus; experiment: Compound was tested for the inhibition of rat reversed passive Arthus pleurisy after peroral administration of 100 mg/kg dose at 0.65 mL of exudate volume with 0.82 mL of control (injected intrapleurally); in short: as §3

Structure (SMILES)	inhibition in vivo at 100 mg/kg [1]	Swelling [2]	Swelling [3]	inhibition in vivo at 100 mg/kg [4]	inhibition in vivo at 100 mg/kg [5]	inhibition in vivo at 100 mg/kg [6]	Swelling [7]	inhibition in vivo at 100 mg/kg [8]	inhibition in vivo at 100 mg/kg [9]	Swelling [10]	Swelling [11]	inhibition in vivo at 100 mg/kg [12]	inhibition in vivo at 100 mg/kg [13]	Swelling [14]	inhibition in vivo at 100 mg/kg [15]	inhibition in vivo at 100 mg/kg [16]
CCOC(=O)c1c(O)c2cccnc2n(-c2ccccc2)c1=O	23.5%	63.1%	47.2%	15.5%	–	–	–	–	–	–	–	–	–	–	–	–
O=C(Nc1ccc(Cl)cc1)c1c(O)c2cccnc2n(-c2ccccc2)c1=O	11.6%	–	54.8%	2.5%	18.8%	-16.3%	66.4%	–	–	–	–	–	–	–	–	–
O=C(NCc1ccncc1)c1c(O)c2cccnc2n(-c2ccccc2)c1=O	10%	–	–	15.4%	–	–	–	49.5%	22%	54.3%	64.5%	–	–	–	–	–
COc1ccc(NC(=O)c2c(O)c3cccnc3n(-c3ccccc3)c2=O)cc1	0.3%	–	–	-1.9%	–	–	69.4%	–	–	–	–	5.1%	25.4%	62.6%	–	–
O=C(Nc1ccc(Cl)nc1)c1c(O)c2cccnc2n(-c2ccccc2)c1=O	9.2%	–	–	-4%	–	–	–	–	–	66.8%	65.1%	–	–	–	18.8%	20.7%

Reference: ChEMBL document CHEMBL1126267, “A novel synthesis and potent antiinflammatory activity of 4-hydroxy-2(1H)-oxo-1-phenyl-1,8-naphthyridine-3-carboxamides” (1992)
